# Results reported in ChEMBL document CHEMBL1124751, “Synthesis of perfluoroalkylated xylitol ethers and esters: new surfactants for biomedical uses” (J Med Chem, 1990).
# Tests used:
# [1] = Hemolytic effect on human red blood cells when dispersed in Pluronic F-68 at the concentration of 10 g/1g per L; format: functional
# How it was run: (§1)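 Human erythrocytes were freed of plasma and buffy coat (3300 rpm, 10 min, 10 °C), washed three times in isotonic phosphate saline pH 7.4, then suspended at 1% hematocrit. 2 mL suspension plus an equal volume of surfactant dispersion in Pluronic F-68 / 9‰ NaCl (g compound/g Pluronic per L) was shaken 1 h at 37 °C. Hemolysis was scored visually (0 to ++++).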
# [2] = test system: Mus musculus; experiment: Toxicity in mice when dispersed in Pluronic F-68 in […] aqueous NaCl of 50 g/15 g per L at the concentration of 1187 mg/kg body weight; format: functional
# How it was run: (§2)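 Single tail-vein injection into mice of about 20 g, about 0.5 mL (25 mL/kg body weight) per animal. The test article was a solution or dispersion of surfactant in Pluronic F-68, given as g compound/g Pluronic per L, in 9‰ aqueous NaCl. Symptoms, behavior, mortality and body-weight gain were recorded for 80 days after injection. Survival was reported as survivors/injected in a series of 10 mice.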
# [3] = Viability inhibition towards Namalva Lymphoblastoid Cell Culture at the concentration of 0.05 g/L after dispersion in pluronic F-68; format: functional
# How it was run: (§3)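 Namalva lymphoblastoid suspension culture (RPMI with 10% fetal calf serum, 37 °C, 7% CO2). 2 mL medium at about 3.10^5 cells/mL was mixed with 2 mL test solution, in five flasks, with a reference series in parallel. Cells were counted after 4 days of incubation, and viability was read by Trypan Blue exclusion. Results are % vs controls.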
# [4] = Growth inhibition towards Namalva Lymphoblastoid Cell Culture at the concentration of 0.05 g/L after dispersion in pluronic F-68; format: functional; conditions: in the assay text read “concentration of 0.1 g/L” for “concentration of 0.05 g/L”; how it was run: as §3
# [5] = Growth and viability inhibition towards Namalva Lymphoblastoid Cell Culture at the concentration of 0.05 g/L after dispersion in pluronic F-68; format: functional
# [6] = Percent hemolysis for an erythrocyte suspension at 1% hemocrait at the concentration of 10 g/1g per L; format: functional, Homo sapiens
# How it was run: (§4)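 Washed human red cells at 1% hematocrit (8-9 × 10^7 cells/mL) in phosphate saline pH 7.4 were mixed 1:1 with surfactant/Pluronic F-68 dispersion in 9‰ NaCl and shaken 1 h at 37 °C. After centrifugation, supernatant hemoglobin was read at 540 nm. % hemolysis = 100 (OD_test − OD_NaCl)/(OD_H2O − OD_NaCl), with 9‰ NaCl as the 0% control and water as the 100% control.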
# [7] = Growth and viability inhibition towards Namalva Lymphoblastoid Cell Culture after resowing at the concentration of 0.1 g/L; format: functional
# How it was run: (§5)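 Namalva lymphoblastoid cells in suspension (RPMI, 10% fetal calf serum, 37 °C, 7% CO2). Five flasks per test, each with 2 mL medium at about 3.10^5 cells/mL plus 2 mL test solution, alongside a reference series. After 4 days the compound was removed. Cells were washed and resown in 4 mL medium, and growth and viability were reported as % vs controls.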
# [8] = Percent hemolysis for an erythrocyte suspension at 1% hemocrait at the concentration of 10 g/ L; format: functional, Homo sapiens; how it was run: as §4
# [9] = Growth inhibition towards Namalva Lymphoblastoid Cell Culture at the concentration of 0.1 g/L; format: functional; how it was run: as §3
# [10] = Hemolytic effect on human red blood cells when dispersed in Pluronic F-68 at the concentration of 20 g/10 g per L; format: functional; how it was run: as §1
# [11] = Percent hemolysis for an erythrocyte suspension at 1% hemocrait at the concentration of 20 g/ L; format: functional, Homo sapiens; how it was run: as §4
# [12] = Percent hemolysis for an erythrocyte suspension at 1% hemocrait at the concentration of 20 g/10 g per L; format: functional, Homo sapiens; how it was run: as §4
# [13] = test system: Mus musculus; experiment: Toxicity in mice when dispersed in Pluronic F-68 in […] aqueous NaCl of 20 g/10 g per L at the concentration of 455,mg/Kg body weight; format: functional; how it was run: as §2
# [14] = Solubility was determined; format: physicochemical
# [15] = Hemolytic effect on human red blood cells when dispersed in Pluronic F-68 at the concentration of 40 g/20 g per L; format: functional; how it was run: as §1
# [16] = test system: Mus musculus; experiment: Toxicity in mice when dispersed in Pluronic F-68 in […] aqueous NaCl of 42 g/22 g per L at the concentration of 1035 mg/kg body weight; format: functional; how it was run: as §2
# [17] = Viability inhibition towards Namalva Lymphoblastoid Cell Culture at the concentration of 0.1 g/L; format: functional; how it was run: as §3
# [18] = Viability inhibition towards Namalva Lymphoblastoid Cell Culture at the concentration of 0.1 g/L and after detoxification on anionic exchanger; format: functional; how it was run: as §3
# [19] = Growth and viability inhibition towards Namalva Lymphoblastoid Cell Culture after resowing at the concentration of 0.2 g/L; format: functional; how it was run: as §5
# [20] = test system: Mus musculus; experiment: Toxicity in mice when dispersed in Pluronic F-68 in […] aqueous NaCl of 20 g/5 g per L at the concentration of 491 mg/kg body weight; format: functional; how it was run: as §2
# [21] = Growth inhibition towards Namalva Lymphoblastoid Cell Culture at the concentration of 0.1 g/L and after detoxification on anionic exchanger; format: functional; how it was run: as §3
# [22] = Growth and viability inhibition towards Namalva Lymphoblastoid Cell Culture after resowing at the concentration of 0.1 g/L and after detoxification on anionic exchanger; format: functional; how it was run: as §5
# [23] = Hemolytic effect on human red blood cells when dispersed in Pluronic F-68 at the concentration of 20 g/5 g per L; format: functional; how it was run: as §1
# [24] = test system: Mus musculus; experiment: Toxicity in mice when dispersed in Pluronic F-68 in […] aqueous NaCl of 15 g/3.73g per L at the concentration of 371 mg/kg body weight; format: functional; how it was run: as §2
# [25] = Hemolytic effect on human red blood cells when dispersed in Pluronic F-68 at the concentration of 10 g/2.5g per L; format: functional; how it was run: as §1
# [26] = Growth inhibition towards Namalva Lymphoblastoid Cell Culture at the concentration of 0.2 g/L; format: functional; how it was run: as §3
# [27] = test system: Mus musculus; experiment: Toxicity in mice when dispersed in Pluronic F-68 in […] aqueous NaCl of 40 g/10 g per L at the concentration of 1034 mg/kg body weight; format: functional
# [28] = Hemolytic effect on human red blood cells when dispersed in Pluronic F-68 at the concentration of 40 g/10 g per L; format: functional; how it was run: as §1
# [29] = test system: Mus musculus; experiment: Toxicity in mice when dispersed in Pluronic F-68 in […] aqueous NaCl of 0.1 g and at the concentration of 2,mg/Kg body weight; format: functional; how it was run: as §2
# [30] = Viability inhibition towards Namalva Lymphoblastoid Cell Culture at the concentration of 0.2 g/L; format: functional; how it was run: as §3
# [31] = Hemolytic effect on human red blood cells when dispersed in Pluronic F-68 at the concentration of 20 g/1 g per L; format: functional; how it was run: as §1
# [32] = Percent hemolysis for an erythrocyte suspension at 1% hemocrait at the concentration of 1 g/L; format: functional, Homo sapiens; how it was run: as §4
# [33] = Hemolytic effect on human red blood cells when dispersed in Pluronic F-68 at the concentration of 10 g/5g per L; format: functional; how it was run: as §1
# [34] = test system: Mus musculus; experiment: Toxicity in mice when dispersed in Pluronic F-68 in […] aqueous NaCl of 0.1 g at the concentration of 2,mg/Kg body weight; format: functional; how it was run: as §2
# [35] = Percent hemolysis for an erythrocyte suspension at 1% hemocrait at the concentration of 1 g/0.05 g per L; format: functional, Homo sapiens; how it was run: as §4
# [36] = Hemolytic effect on human red blood cells when dispersed in Pluronic F-68 at the concentration of 1 g/0.05 g per L; format: functional; how it was run: as §1
# [37] = test system: Mus musculus; experiment: Toxicity in mice when dispersed in Pluronic F-68 in […] aqueous NaCl of 20 g/10 g per L at the concentration of 443 mg/kg body weight; format: functional; how it was run: as §2
compound,measurement,setting,value
OCC(O)C(O)C(O)COC/C=C/C(F)(F)C(F)(F)C(F)(F)C(F)(F)C(F)(F)C(F)(F)C(F)(F)C(F)(F)F (stereo not given),Activity,[1],16.4 mM
same,Survival ratio,[2],5
same,Viability,[3],98%
same,Growth,[4],108%
same,Resowing,[5],115%
same,Hemolysis,[6],0%
same,Resowing,[7],100%
same,Hemolysis,[8],0%
same,Growth,[9],78%
same,Activity,[10],32.8 mM
same,Hemolysis,[11],0%
same,Hemolysis,[12],0%
same,Survival ratio,[13],10
same,solubility,[14],50 µg/mL
same,Activity,[15],65.6 mM
same,Survival ratio,[16],8
same,Viability,[17],97%
O=C(CCC(F)(F)C(F)(F)C(F)(F)C(F)(F)C(F)(F)C(F)(F)C(F)(F)C(F)(F)F)OCC(O)C(O)C(O)CO (stereo not given),solubility,[14],< 10 µg/mL
OCC(O)C(O)C(O)COC/C=C/C(F)(F)C(F)(F)C(F)(F)C(F)(F)C(F)(F)C(F)(F)F (stereo not given),Viability,[18],93%
same,Resowing,[19],95%
same,Survival ratio,[20],8
same,Growth,[21],78%
same,Resowing,[22],105%
same,Activity,[23],39.2 mM
same,Resowing,[7],96%
same,Survival ratio,[24],10
same,Growth,[9],23%
same,Activity,[25],19.6 mM
same,Growth,[26],86%
same,Survival ratio,[27],0
same,solubility,[14],< 1000 µg/mL
same,Activity,[28],78.4 mM
same,Survival ratio,[29],10
same,Viability,[30],98%
same,Viability,[17],80%
O=C(CCC(F)(F)C(F)(F)C(F)(F)C(F)(F)C(F)(F)F)OCC(O)C(O)C(O)CO (stereo not given),solubility,[14],500 µg/mL
OCC(O)C(O)C(O)COC/C=C/C(F)(F)C(F)(F)C(F)(F)C(F)(F)F (stereo not given),Viability,[18],95%
same,Growth,[21],125%
same,Activity,[31],48.7 mM
same,Resowing,[22],105%
same,Hemolysis,[32],0%
same,Activity,[33],24.4 mM
same,Resowing,[7],106%
same,Growth,[9],32%
same,Survival ratio,[34],10
same,Hemolysis,[35],0%
same,solubility,[14],< 5000 µg/mL
same,Activity,[36],2.4 mM
same,Viability,[17],87%
same,Survival ratio,[37],9
